In the EternaBench riboswitch data:

Tested on: MS2 coat protein
Assay: apparent Kd, MS2 coat protein; higher = weaker binding; RNA-MaP array; FMN 200 µM where present
Method in brief: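 On Illumina sequencing-chip clusters, designs were transcribed by stalled E. coli RNA polymerase and titrated with SNAP-549-labelled MS2 coat protein (0.7 or 1.5 nM, doubling to 3 µM), without and then with constant ligand, in 100 mM Tris-HCl pH 7.5, 80 mM KCl, 4 mM MgCl2, BSA, DTT, yeast tRNA and Tween-20. Apparent Kd is the median of filtered per-cluster curve fits to green signal normalised to red-channel RNA signal and control-cluster median Fmax.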

[1] = designed as: OFF switch for flavin mononucleotide, no ligand
[2] = ligand present: flavin mononucleotide, designed as: OFF switch for flavin mononucleotide
[3] = designed as: ON switch for flavin mononucleotide, no ligand
[4] = ligand present: flavin mononucleotide, designed as: ON switch for flavin mononucleotide

Sequence	apparent Kd [1]	apparent Kd [2]	apparent Kd [3]	apparent Kd [4]
GCAGGUCGUGUGAGGAUAUCAUAGUUUAGCGGAGAUGAGAAGGCACAUGAGGAUCACCCAUGUCCAUCCUGCCU	36 nM	92.6 nM		
GCACAUGAGGAUCACCCAUGUCGGGAGGAUAUCUAGGCUGGGCGAUGCUAGGGCGGCCUUUGCUUAGAGAAGGCCCAUAAAAUC			69.1 nM	32.4 nM
CGCUAAUAAUUAAUAUUAAUUGUACAGGAUAUGUUACAUGAGGAUCACCCAUGUAUUGGGUUUAAACAGAAGGGUAUAUUAGCG	191 nM	81.4 nM		
UUUUCACAUGAGGAUCACCCAUGUGAGGAUAUGGAGCGCGACCGCGCGGUCGCGUACACCAGAAGGCGCAUGAU	30.5 nM	36.6 nM		
GAAUGUCGGGUAGGAUAUGACGUGCCACGGAGGUCAGAAGGGCCGCGACAUGAGGAUCACCCAUGUACUGUAUUCCUUUUUCAA	24.3 nM	67.4 nM		
GCGUUGAACGAGAAGGCCAAUACAUGAGGAUCACCCAUGUAGUGAAGUAUUGGAGGAUAUCGAUCGGCGUCUCAUGAGCAACGC	7.49 nM	19.6 nM		
GGGCACAUCGGAGGAUAUCAUGUAAAUACAUGAGGAUCACCCAUGUCGAUGGAGACAUCGGAGAUUGAGAAGGCCGAUGUACCG			191 nM	9.02 nM
GUAGCAUACCGAGGAUAUUCAUAUAAUAAGUAAACAUGAGGAUCACCCAUGUAGCGAGAGCCUUGGGAGAAGGCGGAAUGCUAC			337 nM	58.1 nM
UUGGUUACAUGAGGAUCACCCAUGUCUCAGGCCCUAUUUAGCAGAAGGCCAGCUGGGCUACGGAUGGAGGAUAUGCUUAUGGCC			131 nM	29.6 nM
GUGACGAAUGUAGGAUAUGCUGAGGAUAACUCAGCAGAAGGACAUGAGGAUCACCCAUGUACUAUGAGUGAAUAAUAACGUCAC	82.2 nM	756 nM		
GGCGGGCACACUGGCCGCUGAAGGAGAAGGCAGUGCACAUGAGGAUCACCCAUGUCGCGUGUGCCUGAGGAUAUCCGUAAAACG	9.38 nM	71.4 nM		
UGUCGGAGCAGAGGAUAUUACAUGAGGAUCACCCAUGUAUGAACAAAUAGCUGGAAACAGCAAUGUAAGAAGGCUGCUCCGACA	5.82 nM	7.45 nM		
GGUACUCAAAGAGUACCAAUACGAACAUGAGGAUCACCCAUGUAGGAUAUGCUACUAAAAGAGUAGCAGAAGGACAUGUGCCUA	13.5 nM	75.4 nM		
ACAUGAGGAUCACCCAUGUCACUUUUACAUGGGUAUAUAAGCGAGGAUAUGCAUAUACCCUGGGUGCAGAAGGCGCUUUUUUAA	74.5 nM	105 nM		
GGAGCACAUAAAUACAUGAGGAUCACCCAUGUCAAAAGACAUGAGGAUAUGGAUCGGAAAACGAUCUAGAAGGCAUGGUGCUCC			533 nM	20.9 nM
UGAUCGAGAGAUCUUAGAUUCUGGUAGGAUAUACAUUAUGAAAAUUUUACAUGAGGAUCACCCAUGUAGAAGGACUAGAGUCUA	5.44 nM	6.33 nM		
UUUUUGUGAGGAUAUCAGUAGUAGAACAAUAGUACUACUACUGAGAAGGUACAUGAGGAUCACCCAUGUUCCUC	19.4 nM	23.7 nM		
AUCAGCUCGUCAGGAUAUACGUCACUGCGUCAGCAGUGUGGUAAGAUCACAUGAGGAUCACCCAUGUAGAAGGGACGACCUGAU	13.8 nM	278 nM		
GGAUCGAAUGUGAGGAUAUACCUAUGGAAACAUAGGUAGAAGGCACAUGAGGAUCACCCAUGUCCUAACGGUCC	419 nM	456 nM		
UUGCCUCAGAACAUGAGGAUCACCCAUGUGCUGCGGGCAACGUAGGAUAUGAUGGCGUGACGCCAUCAGAAGGAUGAUGGUACC			5.92 nM	6.15 nM
CGCUAUUAUGUAGGAUAUACAUUUUUUAUGUAUGUAGAAGGACAUGAGGAUCACCCAUGUAAAUAAAUUUUAAUUAUCAUAGCG	21.9 nM	18.3 nM		
AAUAAACAUGAGGAUCACCCAUGUCAGGAUAUCCAUUUGUUUUUGUUGGUUUUUUUUUGGAGAAGGGACGCUUA	87.3 nM	63 nM		
AAUAUGUUGCAGAAGGUUAUUUUUAUAACGAUCCACUUGACAUGAGGAUCACCCAUGUAAUUGAUGAAGGAUAUGCAAUAUAUU	6.69 nM	6.69 nM		
CCAAGAAUAGGAUAUACACGAUGUCAGCUUCUAUACAUCGCACAUGAGGAUCACCCAUGUAGAAGGGUUCUCUC	735 nM	823 nM		
UCCGAACAUGAGGAUCACCCAUGUGAGGAUAUAGACGUGAAUUAAACACGUAACAAAACUAGAAGGCACUGGGC	14.7 nM	13.2 nM		
AUCGGGAUUACAUGAGGAUCACCCAUGUCAGAACGGGUAGUUAGAAGGUGCCAUUAGGGAGAGGGUAAGGAUAUAAUUUUUGGC			14.6 nM	12.8 nM
UAUGUGUCAGGAUAUUAGUAGUAUAUAGAUAUAUAUAUUACUGAGAAGGGACAUGAGGAUCACCCAUGUACCUU	16.5 nM	19.1 nM		
CGAUAGGACAGAGGAUAUACACAUGAGGAUCACCCAUGUGAUUUCAACGCGAAAGCGCCAAACAUGUAGAAGGCUGUCCUAUCG	25.9 nM	16.4 nM		

Sequence	apparent Kd [1]	apparent Kd [2]	apparent Kd [3]	apparent Kd [4]
AUUUCGUCAGGAUAUCCUAGUAAUUGUUUCAUAUUUUCAUAGGAGAAGGGACAUGAGGAUCACCCAUGUUUGUC	25.5 nM	24.5 nM		
GGAUAGGACAGAGGAUAUACGUGCUAGAGAUACUAGCGAAAUUUCCUCACAUGAGGAUCACCCAUGUAGAAGGCUGUCCUAUCG	28.1 nM	892 nM		
GCUGGACGUCGAGGAUAUGGGUGUGCGAGUCUUGGCACUGGACAUGAGGAUCACCCAUGUCGCUUCCAGAAGGCGACGUCCCUA			35.1 nM	6.55 nM
UGGUACUAGGGAGGAUAUGGGAAGAGACAUGAGGAUCACCCAUGUUUAAGAAUGCCGAGAGGCAACUAGAAGGCCCUAGUACCU			38.8 nM	7.42 nM
GGGUACAUCGGAGGAUAUCAUGUAAAUACAUGAGGAUCACCCAUGUCGAUGGAAACAUCGGAGAUUGAGAAGGCCGAUGUACCG			9.76 nM	5.01 nM
UAUAAAACAUAGGAUAUCGAAAUUAUCAUUUAACGAGAAGGAUGAACAUGAGGAUCACCCAUGUGGUAUCAUGG	392 nM	518 nM		
CCGGAAAUGAAGGAUAUAGGUGUCGAUAGACUCCUAGAAGGUCAUACAUGAGGAUCACCCAUGUGUCCUACCGG	15.7 nM	32.6 nM		
AACAGUAUAGGAUAUACAUGAGGAUCACCCAUGUGAGAAUUAAGUGGCGUACCACUAAGUAGAAGGAUACUGGA	50.8 nM	222 nM		
AAAACAUGAGGAUCACCCAUGUAAAGAACGGUUAAUAAAUGUGAGGAUAUACUAAAAUUUAGGUAGUAGAAGGCACUGGGUACA			24.1 nM	25.7 nM
UUAUUAAACAUUAACAUGAGGAUCACCCAUGUCAAAAGACAUGAGGAUAUGGAUCCUAAUUGGAUCCAGAAGGCAUGUAUUAAU			156 nM	15.6 nM
AGUUACAUACUCAACAUGAGGAUCACCCAUGUACUCUCUUGUAAGGAUAUACAUUCGUAUUGAUAGUAGAAGGUACUAAUUAUG			50.9 nM	51.5 nM
UCAUUUCAGUAAGGAUAUUAAAACAUGACGAUACAUGAGGAUCACCCAUGUUAAGAAGGUACUAAUACAAAUAAUGCAUUGUUC	14.7 nM	15.5 nM		
AAGAAACAUGAGGAUCACCCAUGUAGAAAUAUGGGAGGAUAUACGAAGACGAAAGUCAAAGUAGAAGGCCUAAAAG			94.6 nM	27.7 nM
GUGCCUUGGGAGAAGGAUAAUAAUAAAUAAAUAAUAGGAUAUUCAUACCGGAAACGGACAUGAGGAUCACCCAUGUGGCACAAA			413 nM	125 nM
UUUUACGCAGGAUAUACAUUUUUUUUAUUAUCCUCAUUAUUACAUGAGGAUCACCCAUGUAGAAGGGCGAUUUU	75.7 nM	99.7 nM		
GUGGUUGUCGUAGGAUAUGUAGGAUAUUCCUACAUGAGGAUCACCCAUGUUCGCAUGGAAGAAGGACAGAAGGACGAUGACCAC			1250 nM	10.2 nM
AAGAAGUGAGGAUAUGCUGCUCGUCACUUGCGUGAUGAGUAGCAGAAGGCACAUGAGGAUCACCCAUGUGAAAA	26 nM	43.3 nM		
UCAUGGAAGCAGGAUAUGCUUGUUUAAUUGUUUGCAGAAGGGCUAACAUGAGGAUCACCCAUGUAAGAGGUCUA	45.8 nM	34.1 nM		
GAUGCAUAUGAGAAGGCGAUCAUGAAACAUGAUCGAGGAUAUCAUGUAAACAUGAGGAUCACCCAUGUAUGGGAAAAGUGCAUC			72.4 nM	11.4 nM
CUUUUAUAAUAGAAGGUAGACUUCAUGAGGAUCACCCAUGUGUUGGUACUAAGGAUAUGUAAUAACAUGAGGAUCACCCAUGUU			15.8 nM	16.1 nM
UUUAUGAAGCUUCGUCAAUACAGUUAGGAUAUGAGAGACAUGAGGAUCACCCAUGUGCAUGUUGAUUAGAAGGAACAACUAUCU	17.6 nM	15.1 nM		
GUUUCACAUGAGGAUCACCCAUGUGAGGAUAUAGAUUUGUUAACCGUAGUUAAUAGAUCUAGAAGGCGCGUGAU	60.7 nM	66.1 nM		
CUGUGUUGCGGGCAGGAUAUGUAUUGGAAUACAUGAGGAUCACCCAUGUGCGGGUGUUUCACCCGACAGAAGGGCCAAUCGCGAC			363 nM	34.9 nM
AAUCCACAUGAGGAUCACCCAUGUGAGGAUAUGAUACUAUGUACUUCGGUACAUAGUAUCAGAAGGCACAGGUC	23.6 nM	51.6 nM		
CAGGUAGACUGAGGAUAUACAAUAAAGACCUAGUCUAUCUAGGUCUUCACAUGAGGAUCACCCAUGUAGAAGGCAGUCUGCCUG	19.1 nM	38.5 nM		
AGUUUACAUGAGGAUCACCCAUGUGAGGAUAUGGUUUCGCUGGCCGUAGCCAGUGGAACCAGAAGGCGCAUGAU	76 nM	349 nM		
CCUAAGGAGGUAGGAUAUAGUGUGGUGGCCGGGCUCCCACGGCGAGCGGCACUAGAAGGAUCGCUACAUGAGGAUCACCCAUGU			10.2 nM	9.71 nM
